Experimental data collected from several papers.
Each line is one published result; the experiments were not run side by side.
Target: Serine/threonine-protein kinase DCLK1 (DCLK1, Homo sapiens, UniProt O15075)
One construct used (O15075 1-740): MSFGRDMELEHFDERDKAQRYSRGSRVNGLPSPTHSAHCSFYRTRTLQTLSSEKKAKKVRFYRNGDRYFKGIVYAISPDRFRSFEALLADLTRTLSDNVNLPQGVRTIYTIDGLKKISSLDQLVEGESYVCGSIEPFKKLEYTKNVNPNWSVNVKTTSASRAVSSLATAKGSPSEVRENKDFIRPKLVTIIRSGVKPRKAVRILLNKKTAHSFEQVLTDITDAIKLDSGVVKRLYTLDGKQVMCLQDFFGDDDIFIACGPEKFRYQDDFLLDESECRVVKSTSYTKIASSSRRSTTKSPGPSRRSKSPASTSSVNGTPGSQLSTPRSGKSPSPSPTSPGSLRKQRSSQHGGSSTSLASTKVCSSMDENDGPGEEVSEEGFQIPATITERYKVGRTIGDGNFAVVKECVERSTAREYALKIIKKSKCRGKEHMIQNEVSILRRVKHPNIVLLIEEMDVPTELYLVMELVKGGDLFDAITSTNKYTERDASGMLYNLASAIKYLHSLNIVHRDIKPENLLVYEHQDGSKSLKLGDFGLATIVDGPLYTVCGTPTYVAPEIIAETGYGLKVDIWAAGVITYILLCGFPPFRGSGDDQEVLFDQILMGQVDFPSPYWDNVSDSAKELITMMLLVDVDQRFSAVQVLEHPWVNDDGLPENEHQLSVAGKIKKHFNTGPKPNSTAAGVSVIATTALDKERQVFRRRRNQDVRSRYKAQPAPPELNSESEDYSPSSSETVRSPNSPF

Cn1c2c(c3ccc(Cl)c(Cl)c31)C(C#N)C1(CCOCC1)NC2=O (centres unmarked)
ΔTm (thermal stability, DSF; 10 µM): 0 °C

Nc1cnc(N2CCc3cc(S(=O)(=O)Nc4c(F)cc(Cl)cc4F)cc(N4CCCC4=O)c32)nc1
remaining binding (cell-free assay, competition with immobilised ligand; 1 µM): 100%

CS(=O)(=O)Nc1cccc(-c2csc(NC(=O)CSc3nc4nccnc4c(=O)n3CCc3ccccc3)n2)c1
inhibition (enzyme activity, inhibitor; 10 µM): 1%

CC(=O)N1CCC(c2ccc(C(=O)NC(=N)N)cc2C(F)(F)F)CC1
remaining binding (cell-free assay, competition with immobilised ligand; 1 µM): 100%

O=C(Nc1cnn(-c2csc(C(=O)NC3COC3)c2)c1)Nc1ccccc1Cl
remaining activity (enzyme activity, inhibitor; 5 µM): 99.2%

CC(C)(O)[C@H]1CC[C@H](Nc2ccc3ncc(-c4cccc(C(F)(F)F)c4)n3n2)CC1
remaining activity (enzyme activity, inhibitor; 1 µM): 93.4%

Cn1c2c(c3ccc(Cl)c(Cl)c31)C(C#N)C1(CCN(C(=O)OC(C)(C)C)CC1)NC2=O (racemic)
ΔTm (thermal stability, DSF; 10 µM): 0 °C

Cc1sc(C(=O)NC2COC2)cc1-n1cc(NC(=O)Nc2c(F)cccc2Cl)cn1
remaining activity (enzyme activity, inhibitor; 10 µM): 67.2%

Cc1c(NC(=O)c2cc(C(N)=O)nc3cc(F)ccc23)c(C(F)(F)F)nn1Cc1ccc(C(C)(C)C)cc1
remaining binding (cell-free assay, competition with immobilised ligand; 1 µM): 91%

Cc1ccc(C(=O)Nc2ccc(CN3CCN(C)CC3)c(C(F)(F)F)c2)cc1C#Cc1cnc2cccnn12
remaining activity (enzyme activity, inhibitor; 23.5 nM): 93%

Cn1c2c(Cl)c(Cl)ccc2c2cc(N)[nH]c(=O)c21
ΔTm (thermal stability, DSF; 10 µM): 0.1 °C

Nc1ncnc2occ(-c3ccc(NC(=O)Nc4cc(C(F)(F)F)ccc4F)cc3)c12
remaining signal (cell-free assay, inhibitor; 20 µM): 80%

O=C(CSc1nc2nccnc2c(=O)n1CCc1ccccc1)Nc1nccs1
inhibition (enzyme activity, inhibitor; 10 µM): 14%

Cn1c2c(Cl)c(Cl)ccc2c2cc[nH]c(=O)c21
ΔTm (thermal stability, DSF; 10 µM): -0.1 °C
